Results taken from PMC3618282 (International journal of pharmaceutics, 2012).
Square brackets hold non-standard residues; d marks the D form. Peptide text beside a SMILES is read from it. Sar = CNCC(=O)O

Assays:
[1] = AP–BL [14C]Mannitol permeability; type: in vitro ADME, canine; settings: dog, MDCK, pH 7.4
[2] = AP–BL [14C]Mannitol permeability; type: in vitro ADME, canine; settings: dog, MDCK-MDR1, pH 7.4
[3] = system: apical peptide transporters in MDCKII-MDR1 cells; assay: Apical [3H]Gly-Sar uptake; type: in vitro ADME, canine
Method in brief: (§1)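 Cells under passage 6 were seeded at 7 × 10^4 cells/cm2 in 12-well plates and washed with DPBS pH 7.4. Apical [3H]Gly-Sar (0.5 μCi/mL in DPBS) with unlabeled Gly-Sar (5–250 μM) was incubated 15 min at 37 °C and 4 °C. Stop was ice-cold 200 mM KCl/2 mM HEPES. Lysis in 0.3 N NaOH/0.1% Triton X-100, scintillation counting, normalised to protein. Specific uptake is 37 °C minus 4 °C. Michaelis–Menten fit gave Km and Vmax; efficiency is Vmax/Km; n = 3.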

[4] = system: apical peptide transporters; assay: Apical [3H]Gly-Sar uptake; type: in vitro ADME, canine; settings: dog, MDCKII-MDR1 cells (apical uptake), pH 7.4
Method in brief: as §1

[5] = system: apical peptide transporters in MDCKII-wt cells; assay: Apical [3H]Gly-Sar uptake; type: in vitro ADME, canine
Method in brief: as §1

[6] = system: basolateral peptide transporters in MDCKII-MRP2 cells; assay: Basolateral [3H]Gly-Sar uptake; type: in vitro ADME, canine; settings: basolateral uptake, MDCKII-MRP2
Method in brief: (§2)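 Cells under passage 6 were seeded at 2 × 10^5 cells/cm2 on Transwell inserts (0.4 μm pore) and dosed from the basolateral side. [3H]Gly-Sar was given with unlabeled Gly-Sar (0–250 μM) at 4 °C and 37 °C. Specific uptake is 37 °C minus 4 °C, normalised to protein and fitted to Michaelis–Menten for Km and Vmax; n = 3.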

[7] = system: basolateral peptide transporters; assay: Basolateral [3H]Gly-Sar uptake; type: in vitro ADME, canine; settings: dog, MDCKII-MRP2 cells on Transwell inserts (basolateral uptake), pH 7.4
Method in brief: as §2

[8] = system: basolateral peptide transporters in MDCKII-MDR1 cells; assay: Basolateral [3H]Gly-Sar uptake; type: in vitro ADME, canine; settings: basolateral uptake, MDCKII-MDR1
Method in brief: as §2

[9] = system: basolateral peptide transporters; assay: Basolateral [3H]Gly-Sar uptake; type: in vitro ADME, canine; settings: dog, MDCKII-MDR1 cells on Transwell inserts (basolateral uptake), pH 7.4
Method in brief: as §2

[10] = system: basolateral peptide transporters in MDCKII-wt cells; assay: Basolateral [3H]Gly-Sar uptake; type: in vitro ADME, canine
Method in brief: as §2

[11] = system: apical peptide transporters in MDCKII-BCRP cells; assay: Apical [3H]Gly-Sar uptake; type: in vitro ADME, canine
Method in brief: as §1

[12] = system: apical peptide transporters; assay: Apical [3H]Gly-Sar uptake; type: in vitro ADME, canine; settings: dog, MDCKII-BCRP cells (apical uptake), pH 7.4
Method in brief: as §1

[13] = system: apical peptide transporters in MDCKII-MRP2 cells; assay: Apical [3H]Gly-Sar uptake; type: in vitro ADME, canine
Method in brief: as §1

[14] = system: apical peptide transporters; assay: Apical [3H]Gly-Sar uptake; type: in vitro ADME, canine; settings: dog, MDCKII-MRP2 cells (apical uptake), pH 7.4
Method in brief: as §1

[15] = Transporter-mediated transepithelial Gly-Sar transport; type: in vitro ADME, canine; settings: dog, MDCK, MDCKII-wt
Method in brief: (§3)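 Monolayers under passage 6 were grown on Transwell inserts (2 × 10^5 cells/cm2) and washed with DPBS pH 7.4. Apical 0.5 mL was at pH 4.0–7.4; basolateral 1.5 mL was held at pH 7.4. [3H]Gly-Sar was run AP→BL and BL→AP. Receiver samples were taken over 60 min and replaced with fresh DPBS. Transporter-mediated Papp is [3H]Gly-Sar minus [14C]mannitol passive transport; n = 4.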

[16] = as above; type: in vitro ADME, canine; settings: dog; for Papp A→B at 60 min, 0.5 μCi/mL: MDCK-MDR1, AP–BL permeability; for Papp B→A at 60 min, 0.5 μCi/mL: MDCK-MDR1, BL–AP permeability
Method in brief: as §3

[17] = as above; type: in vitro ADME, canine; settings: dog, MDCKII-BCRP
Method in brief: as §3

[18] = system: basolateral peptide transporters; assay: Basolateral [3H]Gly-Sar uptake; type: in vitro ADME, canine; settings: dog, MDCKII-BCRP cells on Transwell inserts (basolateral uptake), pH 7.4
Method in brief: as §2

[19] = system: basolateral peptide transporters in MDCKII-BCRP cells; assay: Basolateral [3H]Gly-Sar uptake; type: in vitro ADME, canine; settings: basolateral uptake, MDCKII-BCRP
Method in brief: as §2

[20] = Transporter-mediated transepithelial Gly-Sar transport; type: in vitro ADME, canine; settings: dog
Method in brief: as §3

[21] = system: apical peptide transporters (PepT1 and PepT2) in MDCKII cell lines; assay: Inhibition of apical [3H]Gly-Sar uptake by peptide transporter inhibitors; type: cell-based, canine; settings: inhibitor 100 μM, pH 7.4, 37 °C, 15 min, all four MDCKII cell lines
[22] = AP–BL permeability, AP chamber pH 4.0, BL pH 7.4
[23] = AP–BL permeability, AP chamber pH 5.0, BL pH 7.4
[24] = AP–BL permeability, AP chamber pH 6.0, BL pH 7.4
[25] = BL–AP permeability, AP chamber pH 4.0, BL pH 7.4
[26] = BL–AP permeability, AP chamber pH 5.0, BL pH 7.4
[27] = BL–AP permeability, AP chamber pH 6.0, BL pH 7.4
[28] = pH 7.4, AP–BL permeability, AP chamber pH 7.4, BL pH 7.4
[29] = pH 7.4, BL–AP permeability, AP chamber pH 7.4, BL pH 7.4
[30] = MDCKII-MDR1, AP chamber pH 4.0, BL pH 7.4
[31] = MDCKII-MDR1, AP chamber pH 5.0, BL pH 7.4
[32] = MDCKII-MDR1, AP chamber pH 6.0, BL pH 7.4

**Q.** Which results are given for OC[C@@H](O)[C@@H](O)[C@H](O)[C@H](O)CO [[^14C]Mannitol, Mannitol]?
**A.** Papp A→B at 60 min, 0.125 µCi/mL [1]: 42.1 ± 0.5 ×10⁻⁶ cm/s; Papp A→B at 60 min, 0.125 µCi/mL [2]: 18.4 ± 0.9 ×10⁻⁶ cm/s

**Q.** What does the source list for CN(CC(=O)O)C(=O)CN [Gly-Sar, Glycylsarcosine] (H-Gly-[Sar]-OH)?
**A.** transport efficiency relative to that in wild-type cells ([3]; apical peptide transporters, MDCKII-MDR1 vs wild-type): around 25%; Vmax ([3]; apical uptake, MDCKII-MDR1, low passage): 1.30 ± 0.36 fmol/mg protein/min; Vmax relative to that in wild-type cells ([3]; apical uptake, hMDR1-transfected vs wild-type): about 12%; Km at 15 min [4]: 29.1 ± 3.29 µM; Km ([5]; apical uptake, MDCKII-wt): 59.7 ± 1.1 µM; Vmax ([5]; apical uptake, MDCKII-wt): 10.76 ± 1.68 fmol/mg protein/min; extracellular pH of maximal apical uptake ([5]; pH 4.0–7.4 tested, all MDCKII cell lines): 6.0; uptake in MDCKII-wt cells in comparison with transfected cells ([5]; total apical uptake at 37 °C, pH 7.4): 3–5 fold; Vmax [6]: 8.03 ± 1.78 fmol/mg protein/min; Km at 15 min [7]: 64.6 ± 4.09 µM; Vmax [8]: 8.52 ± 0.81 fmol/mg protein/min; Km at 15 min [9]: 50.9 ± 7.86 µM; Km [10]: 13.7 ± 2.22 µM; Vmax [10]: 4.45 ± 0.04 fmol/mg protein/min; transport efficiency relative to that in wild-type cells ([11]; apical peptide transporters, MDCKII-BCRP vs wild-type): ~41%; Vmax ([11]; apical uptake, MDCKII-BCRP, low passage): 4.50 ± 0.83 fmol/mg protein/min; Vmax relative to that in wild-type cells ([11]; apical uptake, hBCRP-transfected vs wild-type): ~42%; Km at 15 min [12]: 60.7 ± 8.56 µM; transport efficiency relative to that in wild-type cells ([13]; apical peptide transporters, MDCKII-MRP2 vs wild-type): ~30%; Vmax ([13]; apical uptake, MDCKII-MRP2, low passage): 4.62 ± 0.76 fmol/mg protein/min; Vmax relative to that in wild-type cells ([13]; apical uptake, hMRP2-transfected vs wild-type): ~43%; Km at 15 min [14]: 84.8 ± 18.6 µM; Papp A→B at 60 min, 0.5 μCi/mL [15, 22]: 13.1 ± 1.4 ×10⁻⁶ cm/s; Papp A→B at 60 min, 0.5 μCi/mL [15, 23]: 14.9 ± 2.8 ×10⁻⁶ cm/s; Papp A→B at 60 min, 0.5 μCi/mL [15, 24]: 22.2 ± 1.9 ×10⁻⁶ cm/s; Papp B→A at 60 min, 0.5 μCi/mL [15, 25]: 9.4 ± 0.4 ×10⁻⁶ cm/s; Papp B→A at 60 min, 0.5 μCi/mL [15, 26]: 6.6 ± 0.6 ×10⁻⁶ cm/s; Papp B→A at 60 min, 0.5 μCi/mL [15, 27]: 6 ± 1 ×10⁻⁶ cm/s; Papp A→B at 60 min, 0.5 μCi/mL [15, 28]: 36.7 ± 0.2 ×10⁻⁶ cm/s; Papp B→A at 60 min, 0.5 μCi/mL [15, 29]: 8 ± 0.9 ×10⁻⁶ cm/s; Papp A→B at 60 min, 0.5 μCi/mL [16, 30]: 6 ± 0.4 ×10⁻⁶ cm/s; Papp A→B at 60 min, 0.5 μCi/mL [16, 31]: 6.4 ± 0.5 ×10⁻⁶ cm/s; Papp A→B at 60 min, 0.5 μCi/mL [16, 32]: 8 ± 0.4 ×10⁻⁶ cm/s; Papp B→A at 60 min, 0.5 μCi/mL [16, 30]: 10.1 ± 1.3 ×10⁻⁶ cm/s; Papp B→A at 60 min, 0.5 μCi/mL [16, 31]: 7.6 ± 0.8 ×10⁻⁶ cm/s; Papp B→A at 60 min, 0.5 μCi/mL [16, 32]: 8.2 ± 0.5 ×10⁻⁶ cm/s; Papp A→B at 60 min, 0.5 μCi/mL [17, 22]: 7.1 ± 0.3 ×10⁻⁶ cm/s; Papp A→B at 60 min, 0.5 μCi/mL [17, 23]: 7.6 ± 1.2 ×10⁻⁶ cm/s; Papp A→B at 60 min, 0.5 μCi/mL [17, 24]: 10.7 ± 0.7 ×10⁻⁶ cm/s; Papp B→A at 60 min, 0.5 μCi/mL [17, 25]: 10.9 ± 0.7 ×10⁻⁶ cm/s; Papp B→A at 60 min, 0.5 μCi/mL [17, 26]: 6.5 ± 0.7 ×10⁻⁶ cm/s; Papp B→A at 60 min, 0.5 μCi/mL [17, 27]: 7.2 ± 0.9 ×10⁻⁶ cm/s; Papp A→B at 60 min, 0.5 μCi/mL [17, 28]: 18.6 ± 1.9 ×10⁻⁶ cm/s; Papp B→A at 60 min, 0.5 μCi/mL [17, 29]: 15.6 ± 0.1 ×10⁻⁶ cm/s; Km at 15 min [18]: 46.1 ± 2.26 µM; Vmax [19]: 13.07 ± 2.61 fmol/mg protein/min; Papp A→B at 60 min, 0.5 μCi/mL ([20]; AP–BL permeability, MDCKII-MRP2, AP chamber pH 4.0, BL pH 7.4): 8.6 ± 1.1 ×10⁻⁶ cm/s; Papp A→B at 60 min, 0.5 μCi/mL ([20]; AP–BL permeability, MDCKII-MRP2, AP chamber pH 5.0, BL pH 7.4): 9.9 ± 0.8 ×10⁻⁶ cm/s; Papp A→B at 60 min, 0.5 μCi/mL ([20]; AP–BL permeability, MDCKII-MRP2, AP chamber pH 6.0, BL pH 7.4): 10.6 ± 0.1 ×10⁻⁶ cm/s; Papp B→A at 60 min, 0.5 μCi/mL ([20]; BL–AP permeability, MDCKII-MRP2, AP chamber pH 4.0, BL pH 7.4): 8.5 ± 0.6 ×10⁻⁶ cm/s; Papp B→A at 60 min, 0.5 μCi/mL ([20]; BL–AP permeability, MDCKII-MRP2, AP chamber pH 5.0, BL pH 7.4): 6.3 ± 0.4 ×10⁻⁶ cm/s; Papp B→A at 60 min, 0.5 μCi/mL ([20]; BL–AP permeability, MDCKII-MRP2, AP chamber pH 6.0, BL pH 7.4): 7.5 ± 0.5 ×10⁻⁶ cm/s; Papp A→B at 60 min, 0.5 μCi/mL ([20]; pH 7.4, AP–BL permeability, MDCKII-MRP2, AP chamber pH 7.4, BL pH 7.4): 17.7 ± 1.4 ×10⁻⁶ cm/s; Papp B→A at 60 min, 0.5 μCi/mL ([20]; pH 7.4, BL–AP permeability, MDCKII-MRP2, AP chamber pH 7.4, BL pH 7.4): 15.7 ± 0.6 ×10⁻⁶ cm/s

**Q.** Which “effect on apical [3H]Gly-Sar uptake compared to control” value [21] does the source give for CCC(=O)O[C@@H](O[P@](=O)(CCCCc1ccccc1)CC(=O)N1C[C@H](C2CCCCC2)C[C@H]1C(=O)O)C(C)C [fosinopril, Fosinopril] here?
**A.** Its value is “significantly reduced apical Gly-Sar uptake”.
